Many of the other results were omitted from the sample, so hits are more common in it than they were.
L major viab – Leishmania major promastigote growth inhibition, primary screen; Leishmania major promastigotes, resazurin fluorescence viability; inhibition, % at 10 µM; actives 9% (n = 200,000); in the data active = inhibition above about 50%;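 note: promastigotes grown with compound for 44 hours at 28 °C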
Redox H2O2 prof – compounds producing H2O2 with reducing agent – biochemical, NIH compound library profiling, artefact control for MLSCN library redox annotation, primary screen | DTT-dependent redox cycling H2O2, phenol red/HRP absorbance; 100% = 100 µM peroxide control, 0% = buffer | activation, % at 10 µM | actives 0.03% (n = 200,000) | AID 878, 2007;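 active = activation of at least 50% relative to the plate's high and low controls in the primary single-dose screen; inactive = activation below 50%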;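 note: compound incubated with DTT at 0.8 mM final as the reducing agent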
T cruzi repl – inhibitors of intracellular T. cruzi growth, primary screen, luminescence, NIH3T3 host cells | T. cruzi beta-gal in NIH3T3, 90 h | inhibition, % (concentration not given with the values) | AID 1885, 2009 | actives 1.4% (n = 300,000);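 active = mean inhibition across valid replicates above about 55%, limit read from the data; inconclusive = mean below that limit but half or more replicates reach it; inactive = mean below it, under half of replicates reach it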;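 note: signal also drops with host cell toxicity which is not excluded here; higher percent means less beta-gal luminescence so fewer parasites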
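Incubation – ≥90 h infection period, 3 h prior cell attachment · System – NIH/3T3 fibroblasts plus reporter T. cruzi · Doses – compound pinned at 50 nL/well, DMSO · Read-out basis – percent inhibition of parasite-derived β-gal signal · Signal – luminescent β-galactosidase signal after 60 min lysis · Also added – 5000 T. cruzi trypomastigotes/well · Medium – Low-serum DMEM with 2% FBS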
MPTP block – mitochondrial permeability transition pore inhibitors, primary screen, biochemical, isolated mouse mitochondria, absorbance; Ca2+ swelling absorbance, 30 min; actives 1.4% (n = 360,000); AID 602449, 2012; inhibition, % at 10 µM;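 active = inhibition of 50% or more, scaled per plate between neutral and stimulator controls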
Lipid droplet – inhibitors of hepatocyte lipid droplet formation, primary screen, imaging, high-throughput imaging, BODIPY stain; actives 0.4% (n = 240,000); AID 1656, 2009; AML12 mouse hepatocytes, oleate lipid droplets; inhibition, % at 6.5 µM;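 active = lipid droplet intensity inhibited by at least 50%, with more than 500 cells counted; inconclusive = wells with under 300 cells, treated as cytotoxic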
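Assay system: AML12 mouse liver cells | Compound dosing: One dose, 6.5 µM compound | Read-out basis: Droplet intensity reduction, % inhibition | Measured by: Fluorescence imaging, 20x objective, two fields per well | Schedule: Overnight treatment with compound plus oleate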
A number is an active result; n = inactive; u = inconclusive; x = no result given.

SMILES | L major viab | Redox H2O2 prof | T cruzi repl | MPTP block | Lipid droplet
COc1ccc(N2CCOCC2)c(NC(=O)c2cc3ccccc3o2)c1 | x | x | n | n | n
CCN(CC)CCNC(=O)c1ccc2c(=O)n(C3CCCC3)c(=S)[nH]c2c1 | 85.2 | n | n | n | x
CCOC(=O)C1(Cc2cccc(OC)c2)CCN(Cc2ccc(OC)c(O)c2)CC1 | 85 | n | n | n | n
CCOc1ccc(C(=O)Nc2ccc(Cc3ccncc3)cc2)cc1Br | n | n | 74.1 | n | n
O=C(Nc1ccncc1)Nc1ccccc1Cl | x | x | n | n | n
CCC(C)(C)NC(=O)C(c1ccccc1)N(Cc1cccs1)C(=O)Cn1nnc2ccccc21 (stereo unspecified) | 68 | n | n | n | x
c1ccc(C2CCC(N3CCNCC3)CC2)cc1 (stereo unspecified) | 91 | n | n | n | n
Cn1c(-c2ccc3c(c2)OCO3)cnc1NCc1ccccc1 | 63.0 | n | n | n | x
CC(=O)N1CCCc2cc(S(=O)(=O)N3CCc4ccccc4C3)ccc21 | 98 | n | n | n | n
CCC(=O)NC(c1cccc([N+](=O)[O-])c1)c1c(OC(C)=O)ccc2ccccc12 (stereo unspecified) | 80 | n | n | n | n
O=C(COc1ccc(F)cc1)Nc1ccccc1N1CCOCC1 | x | x | n | n | x
Cc1nc2ccc(NS(=O)(=O)c3ccc(F)c(F)c3)cc2s1 | x | x | x | n | x
CCOC(=O)N1CCN(CC(O)COCCC23CC4CC(CC(C4)C2)C3)CC1 (stereo unspecified) | 87 | n | 68 | n | n
O=c1c(Oc2ccccc2Br)c(C(F)(F)F)oc2c(CN3CCCC3)c(O)ccc12 | 86 | n | n | n | x
O=C(NC(=S)Nc1ccc(CN2CCOCC2)cc1)c1ccco1 | x | x | n | n | n
COc1cccc(C2CC(c3cccs3)=NN2C(=O)CSc2nc3c(cnn3-c3ccc(F)cc3)c(=O)[nH]2)c1OC (stereo unspecified) | n | n | n | n | n
COc1ccc(Cn2nnnc2C(c2ccc3ncccc3c2)N2CCN(C3CCCCC3)CC2)cc1 (stereo unspecified) | n | n | n | n | n
Cc1ccc(C(=O)NCC(=O)NCC(=O)OCC(=O)c2cccs2)cc1 | n | n | n | n | n
COc1ccc(N(CCCN2C(=O)c3cccc4cccc(c34)C2=O)C(=O)c2cccnc2)cc1 | 51 | n | 68 | n | n
CCCCN(C(=O)c1cccc(-n2cnnn2)c1)c1c(N)n(CCCC)c(=O)[nH]c1=O | x | x | x | n | x
O=C(O)CC/C(=N\Nc1ccc([N+](=O)[O-])cc1S(=O)(=O)N1CCOCC1)c1cccs1 | x | x | n | n | n
CC(C)SCCCCOc1ccc2ccccc2c1 | 72.0 | n | n | n | x
COc1ccc(Cn2nnnc2C(c2cccnc2)N2CCN(c3ccc(O)cc3)CC2)cc1 (stereo unspecified) | 94 | n | n | n | n
CCCC(=O)OCCNc1cc(SCc2ccco2)c2nonc2c1[N+](=O)[O-] | n | n | n | n | n
CCN(CC)S(=O)(=O)c1cc(C(=O)Nc2ccccc2[N+](=O)[O-])ccc1Cl | 78 | n | n | n | n
SMILES | L major viab | Redox H2O2 prof | T cruzi repl | MPTP block | Lipid droplet
COc1ccc(C2SCCN2C(=S)Nc2ccc(F)cc2)cc1 (stereo unspecified) | n | n | n | n | n
N#CC1=C(N)OC2=C(CCC/C2=C/c2ccoc2)C1c1ccoc1 (stereo unspecified) | n | n | n | x | n
COc1ccc(C(=O)NCc2nnc(SCC(=O)N3CCCC3)o2)cc1OC | x | x | n | n | n
CC1=CC(C)(C)NC(=S)N1c1cccc(Cl)c1 | x | x | x | n | x
Cc1ccc(Cl)cc1N1CCN(C(=O)Cc2ccc(-n3c(=O)[nH]c4ccsc4c3=O)cc2)CC1 | 57 | n | n | n | n
Cc1cnc(C(=O)OCC(=O)Nc2c(Cl)cc(Cl)cc2Cl)cn1 | x | x | x | n | x
CNc1nc(-c2ccccc2)c2sccc2n1 | x | x | x | n | x
O=C(CN(c1ccc2c(c1)OCCO2)S(=O)(=O)c1ccccc1)NCc1ccc(Cl)cc1 | 98 | n | u | n | n
Cc1ccc(NC(=S)Nc2cccnc2)c(S(=O)(=O)N2CCCCC2)c1 | n | n | n | n | n
CCN(C(=O)c1cccnc1SC)C12CC3CC(CC(C3)C1)C2 | x | x | n | n | n
CC(=O)c1ccc(NC(=O)CSc2ccc3nnc(-c4cccnc4)n3n2)cc1 | n | n | n | n | n
